Values after ≈ are worked out from the molar mass of the structure shown.
Columns and labels:
L1210 = experiment: Inhibitory concentration of compound against proliferation of murine lukemia cells L1210 was determined; format: functional, cell-based; conditions: Mus musculus
Method in brief: (§1)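 (5–7.5) × 10^4 cells per well were incubated with test compound at 37 °C in a humidified CO2 atmosphere. L1210 murine leukemia cells grew for 48 h, and CEM and Molt4/clone 8 human lymphocytes grew for 72 h. Cells were then counted with a Coulter counter. IC50 is the concentration inhibiting proliferation by 50%.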

CCRF-CEM = experiment: Inhibitory concentration against proliferation of human T-lymphocytic (CEM) cells; format: functional, cell-based; conditions: Homo sapiens, CCRF-CEM; method in brief: as §1
Mus musculus [1] = organism: Mus musculus; experiment: Effective concentration of compound required to protect C3H/3T3 embryo murine fibroblasts against the MSV induced transformation; format: functional, organism-based; conditions: Mus musculus, C3H/3T3
Method in brief: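 Monolayer murine embryo fibroblast C3H/3T3 cultures were infected with Moloney murine sarcoma virus at 75 focus-forming units and cultured with test compound. Transformation was examined microscopically on day 6 postinfection. EC50 is the concentration protecting cells against MSV-induced transformation by 50%.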

[2] = system: Human immunodeficiency virus 2; experiment: Concentration required to protect human T-lymphocytic cells against the cytopathogenicity of HIV-2; format: functional, organism-based; conditions: Human immunodeficiency virus 2
Mus musculus [3] = organism: Mus musculus; experiment: Minimal inhibitory concentration required to cause a microscopic detectable alteration of C3H/3T3 embryo murine fibroblast cell morphology; format: functional
Method in brief: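 Uninfected C3H/3T3 murine embryo fibroblast cultures were exposed to test compound and checked microscopically for changes in cell morphology. The MIC is the concentration causing a microscopically detectable alteration of morphology.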

[4] = system: Human immunodeficiency virus 1; experiment: Effective concentration of compound required to protect human T-lymphocytic cells against the cytopathogenicity of HIV-1; format: functional, organism-based; conditions: Human immunodeficiency virus 1
MOLT-4 = experiment: Inhibitory concentration of compound against proliferation of human T-lymphocytic cells MOLT-4/C8 was determined; format: functional, cell-based; method in brief: as §1

Row | IC50 (L1210) | IC50 (CCRF-CEM) | EC50 [2] | EC50 [4] | IC50 (MOLT-4) | SMILES | EC50 (Mus musculus [1]) | MIC (Mus musculus [3])
1 | > 500 µM | > 500 µM | 17 µM | 15 µM | > 500 µM | NCCCCCCNC(=O)[C@@H]1NC(=O)C2NC(=O)C(NC(=O)C3NC(=O)C4NC(=O)C(Cc5ccc(c(Cl)c5)Oc5cc3cc(c5O)Oc3ccc(cc3Cl)C2O)NC(=O)C(N)c2ccc(O)c(c2)Oc2cc(O)cc4c2)c2ccc(O)c(c2)-c2c(O)cc(O)cc21 (stereo partly specified) | > 4 µM | 20 µM (≈ 25.9 µg/mL)
2 | 364 µM | 248 µM | 15 µM | 9.5 µM | > 500 µM | COC(=O)[C@@H]1NC(=O)C2NC(=O)C(NC(=O)C3NC(=O)C4NC(=O)C(Cc5ccc(c(Cl)c5)Oc5cc3cc(c5O)Oc3ccc(cc3Cl)C2O)NC(=O)C(N)c2ccc(O)c(c2)Oc2cc(O)cc4c2)c2ccc(O)c(c2)-c2c(O)cc(O)cc21 (stereo partly specified) | 12 µM | > 100 µM
3 | > 500 µM | > 500 µM | > 250 µM | 115 µM | > 500 µM | CNC1C(=O)NC2Cc3ccc(cc3)Oc3cc4cc(c3OC3OC(C(=O)O)C(O)C(O)C3N)Oc3ccc(cc3Cl)C(O)C3NC(=O)C(NC(=O)C4NC(=O)C(NC2=O)c2cc(cc(O)c2Cl)Oc2cc1ccc2O)c1ccc(O)c(c1)-c1c(O)cc(O)cc1[C@H](C(=O)O)NC3=O (stereo partly specified) | > 100 µM | > 100 µM
4 | > 500 µM | > 500 µM | 190 µM | 80 µM | > 500 µM | CNC(=O)[C@@H]1NC(=O)C2NC(=O)C(NC(=O)C3NC(=O)C4NC(=O)C(NC(=O)C(N)c5ccc(O)c(c5)Oc5cc(O)cc4c5)C(O)c4ccc(c(Cl)c4)Oc4cc3cc(c4O[C@@H]3O[C@@H](CO)[C@@H](O)[C@H](O)[C@@H]3NC(=O)CCCCCCC(C)C)Oc3ccc(cc3Cl)C2O[C@@H]2O[C@@H](CO)[C@@H](O)[C@H](O)[C@@H]2NC(C)=O)c2ccc(O)c(c2)-c2c(O[C@H]3O[C@H](CO)[C@@H](O)[C@@H](O)[C@@H]3O)cc(O)cc21 (stereo partly specified) | 75 µM | > 100 µM
5 | > 500 µM | > 500 µM | 100 µM | 17 µM | > 500 µM | CC(=O)N[C@@H]1[C@H](OC2c3ccc(c(Cl)c3)Oc3cc4cc(c3O[C@@H]3O[C@@H](CO)[C@@H](O)[C@H](O)[C@@H]3NC(=O)CCCCCCC(C)C)Oc3ccc(cc3Cl)C(O)C3NC(=O)C(N)c5ccc(O)c(c5)Oc5cc(O)cc(c5)C(NC3=O)C(=O)NC4C(=O)NC3C(=O)NC2C(=O)N[C@@H](C(=O)O)c2cc(O)cc(O[C@H]4O[C@H](CO)[C@@H](O)[C@@H](O)[C@@H]4O)c2-c2cc3ccc2O)O[C@@H](CO)[C@@H](O)[C@@H]1O (stereo partly specified) | > 100 µM | > 100 µM
6 | 33 µM | 83 µM | 4 µM | 10 µM | 39 µM | O=C1NC2C(=O)NC3C(=O)NC4C(=O)NC(C(=O)N[C@@H](C(=O)O)c5cc(O)cc(O)c5-c5cc4ccc5O)C(O)c4ccc(c(Cl)c4)Oc4cc3cc(c4O)Oc3ccc(cc3Cl)CC1NC(=O)C(NC(=O)C13CC4CC(CC(C4)C1)C3)c1ccc(O)c(c1)Oc1cc(O)cc2c1 (stereo partly specified) | 11 µM | 100 µM (≈ 136 µg/mL)
7 | 84 µM | > 100 µM | 3.5 µM | 4 µM | > 100 µM | CNC(=O)[C@@H]1NC(=O)C2NC(=O)C(NC(=O)C3NC(=O)C(CC(N)=O)NC(=O)C(NC(=O)C(CC(C)C)N(C)C(=O)OC(C)(C)C)C(O)c4ccc(c(Cl)c4)Oc4cc3cc(c4O)Oc3ccc(cc3)C2O)c2ccc(O)c(c2)-c2c1cc(O)c(CN1CCN(Cc3ccc(-c4ccccc4)cc3)CC1)c2O (stereo partly specified) | > 4 µM | 20 µM (≈ 29.7 µg/mL)

Row | SMILES | IC50 (L1210) | IC50 (CCRF-CEM) | EC50 [2] | EC50 [4] | IC50 (MOLT-4) | EC50 (Mus musculus [1]) | MIC (Mus musculus [3])
8 | CN[C@H](CC(C)C)C(=O)N[C@H]1C(=O)N[C@@H](CC(N)=O)C(=O)N[C@H]2C(=O)N[C@H]3C(=O)N[C@H](C(=O)N[C@H](C(=O)O)c4cc(O)cc(O)c4-c4cc3ccc4O)[C@H](O)c3ccc(c(Cl)c3)Oc3cc2cc(c3O[C@@H]2O[C@H](CO)[C@@H](O)[C@H](O)[C@H]2O[C@H]2C[C@](C)(N)[C@H](O)[C@H](C)O2)Oc2ccc(cc2Cl)[C@H]1O [VANCOMYCIN] | > 500 µM | > 500 µM | > 250 µM | > 250 µM | > 500 µM | > 100 µM | > 100 µM
